Measured values published in ChEMBL document CHEMBL5154742, “Thiosugar naphthalene diimide conjugates: G-quadruplex ligands with antiparasitic and anticancer activity” (Eur J Med Chem, 2022).
Blank lines part the entries; values can stand above or below the compound they belong to. Activity calls are given as the source filed them. The rule behind the calls is not given here.

Tests used:
Trypanosoma brucei = assay: Antitrypanosomal activity against Trypanosoma brucei incubated for 72 hrs by alamar blue dye based fluorimetry analysis; assay type: functional, organism-based
Method in brief: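 Bloodstream-form T. brucei S16 (Lister 427, MiTat 1.2), 1×10^3 per well in HMI-9 with 20% hiFBS, exposed to increasing compound concentrations for 72 h at 37 °C, 5% CO2. Resazurin then added for 4 h, cells lysed with SDS, fluorescence read at ex 550/em 590 nm. IC50 from four-parameter logistic fit; three independent runs, each in triplicate.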

Leishmania major = assay: Antileishmanial activity against Leishmania major (MHOM/IL/80/Friedlin) promastigotes assessed as reduction in parasite growth incubated for 72 hrs by MTT assay; assay type: functional, organism-based
Method in brief: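 L. major Friedlin promastigotes, 1×10^6/mL in modified RPMI-1640 with 10% hiFBS, exposed to increasing compound concentrations for 72 h at 28 °C; proliferation read by MTT; IC50 from four-parameter logistic fit versus untreated controls.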

HT-29 = assay: Cytotoxicity against human HT-29 cells assessed as reduction in cell viability incubated for 48 hrs by MTT assay; assay type: functional, cell-based; details: HT-29, 48 h
Method in brief: (§1)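 MTT assay: 5×10^3 cells per well in DMEM with 10% hiFBS (4.5 g/L glucose for HT-29, 1 g/L for MRC-5), exposed to increasing compound concentrations for 48 h at 37 °C. MTT added for 4 h, formazan dissolved in DMSO, absorbance read at 575 nm. IC50 from four-parameter logistic fit.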

[1] = Cytotoxicity against human MRC5 cells assessed as reduction in cell viability incubated for 48 hrs by MTT assay; assay type: toxicity, cell-based; method in brief: as §1
[2] = Selectivity index, ratio of IC50 for human MRC5 cells to IC50 for human HT-29 cells; assay type: toxicity; details: MRC5 cells versus HT-29 cells, read-out: Selectivity Index
Method in brief: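 Selectivity index: MRC-5 IC50 divided by HT-29 IC50.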

[3] = Selectivity index, ratio of IC50 for cytotoxicity against human MRC5 cells to IC50 for antitrypanosomal activity against Trypanosoma brucei; assay type: toxicity, cell-based; details: MRC5 cells versus Trypanosoma brucei, read-out: Selectivity Index
Method in brief: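 Selectivity index: MRC-5 IC50 divided by T. brucei IC50.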

[4] = Drug uptake in human HT-29 cells at 10 uM incubated for 2 hrs by fluorescence based multiplate reader method; assay type: ADME, cell-based; details: ht-29, 2 h
Method in brief: (§2)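 225,000 trypsinized cells incubated with 10 μM compound in 0.75 mL medium for 2 h at 37 °C; washed three times with PBS, lysed in 3% SDS and sonicated. NDI fluorescence read at ex 485/em 535 nm, quantified against a calibration curve in cell lysate and normalized to BCA protein. Reported as % of compound added.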

[5] = Drug uptake in human MRC5 cells at 10 uM incubated for 2 hrs by fluorescence based multiplate reader method; assay type: ADME, cell-based; details: mrc5, 2 h; method in brief: as §2
[6] = Drug uptake in Trypanosoma brucei at 10 uM incubated for 2 hrs by fluorescence based multiplate reader method; assay type: ADME
[7] = Selectivity index, ratio of IC50 for cytotoxicity against human MRC5 cells to IC50 for antileishmanial activity against Leishmania major (MHOM/IL/80/Friedlin) promastigotes; assay type: toxicity, cell-based; details: read-out: Selectivity Index
Method in brief: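 Selectivity index: MRC-5 IC50 divided by L. major promastigote IC50.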

Quadruplex DNA [8] = assay: Binding affinity to human G-quadruplex telomeric DNA F21T (5'-duplex GGG TTAGGG TTAGGG TTAGGG-3') assessed as change in melting temperature at 1 uM incubated for 5 min by FRET assay; assay type: nucleic-acid assay
Method in brief: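 Fluorescently labelled oligonucleotide annealed (95 °C, 5 min) in 10 mM lithium cacodylate/90 mM LiCl, pH 7.2; 0.2 μM final, with or without ligand. Held 5 min at 25 °C, then heated 0.5 °C/min to 95 °C. Tm taken at normalized signal 0.5; ΔTm = Tm with ligand minus Tm without. Tested in duplicate.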

Quadruplex DNA [9] = assay: Binding affinity to parallel G-quadruplex DNA TGGGGT TGGGGT TGGGGT TGGGGT (unknown origin) by mass spectrometric analysis; assay type: nucleic-acid assay
Method in brief: (§3)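 Native ESI-FTICR MS in negative ion mode under soft conditions, in 100 mM ammonium acetate; DNA at 5 μM with ligand at 10 μM.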

Quadruplex DNA [10] = assay: Binding affinity to human G-quadruplex telomeric DNA F21T (5'-duplex GGG TTAGGG TTAGGG TTAGGG-3') by mass spectrometric analysis; assay type: nucleic-acid assay; method in brief: as §3
[11] = Drug localization in nucleus of human HT-29 cells at 25 uM incubated for 30 to 120 mins by DAPI staining based fluorescence microscopic analysis; assay type: ADME, subcellular; details: ht-29, 25 µM, time 30-120 min
Method in brief: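 HT-29 cells grown 24 h on coverslips in FBS-free medium, then exposed to 25 μM compound for 30 or 120 min at 37 °C. Mounted in DAPI medium and imaged by widefield fluorescence microscopy; compound emission collected at 578–610 nm, DAPI at 437–474 nm.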

[12] = Drug localization in nucleus of Trypanosoma brucei at 5 uM incubated for 30 to 120 mins by DAPI staining based fluorescence microscopic analysis; assay type: ADME, subcellular; details: time 30-120 min
Method in brief: (§4)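 T. brucei at 1×10^7/mL exposed to 5 μM compound in FBS-free medium for 30 and 120 min at 37 °C; fixed in cold 4% paraformaldehyde, DAPI-stained and imaged by widefield microscopy. Compound excited with the 542–566 filter and emission collected at 578–610 nm.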

[13] = Drug localization in cytoplasm of Trypanosoma brucei at 5 uM incubated for 30 to 120 mins by DAPI staining based fluorescence microscopic analysis; assay type: ADME, subcellular; details: time 30-120 min; method in brief: as §4

Structure (SMILES): O=C1c2ccc3c4c(c(NCc5cn(CCS[C@@H]6O[C@H](CO)[C@@H](O[C@H]7O[C@H](CO)[C@@H](O)[C@H](O)[C@H]7O)[C@H](O)[C@H]6O)nn5)cc(c24)C(=O)N1CCN1CCOCC1)C(=O)N(CCN1CCOCC1)C3=O
IC50 (Trypanosoma brucei): 3040 nM | IC50 (Leishmania major): > 50000 nM | IC50 (HT-29): 13700 nM | IC50 at 48 h [1]: > 50000 nM | selectivity ratio [2]: > 3.6 | selectivity ratio [3]: > 16 | Drug uptake [4]: 3.5% | Drug uptake [5]: 3.3% | Drug uptake [6]: 6.7%

Structure (SMILES): CN(C)CCCN1C(=O)c2ccc3c4c(c(NCc5cn(CCO[C@@H]6O[C@H](CO)[C@H](O)[C@H](O)[C@H]6O)nn5)cc(c24)C1=O)C(=O)N(CCCN(C)C)C3=O
IC50 (Trypanosoma brucei): 50 nM | IC50 (Leishmania major): 13900 nM | IC50 (HT-29): 500 nM | IC50 at 48 h [1]: 1940 nM | selectivity ratio [2]: 3.9 | selectivity ratio [7]: 0.14 | selectivity ratio [3]: 38.8 | ΔTm (Quadruplex DNA [8]): 10 °C | Activity (Quadruplex DNA [9]): Active | Activity (Quadruplex DNA [10]): Active

Structure (SMILES): CN(C)CCCN1C(=O)c2ccc3c4c(c(NCc5cn(CCS[C@@H]6O[C@H](CO)[C@@H](O)[C@H](O)[C@H]6O)nn5)cc(c24)C1=O)C(=O)N(CCCN(C)C)C3=O
IC50 (Trypanosoma brucei): 50 nM | IC50 (Leishmania major): 1380 nM | IC50 (HT-29): 750 nM | IC50 at 48 h [1]: 2750 nM | selectivity ratio [2]: 3.7 | selectivity ratio [7]: 2 | selectivity ratio [3]: 55

Structure (SMILES): O=C1c2ccc3c4c(c(NCc5cn(CCO[C@@H]6O[C@H](CO)[C@@H](O[C@H]7O[C@H](CO)[C@@H](O)[C@H](O)[C@H]7O)[C@H](O)[C@H]6O)nn5)cc(c24)C(=O)N1CCN1CCOCC1)C(=O)N(CCN1CCOCC1)C3=O
IC50 (Trypanosoma brucei): 3320 nM | IC50 (Leishmania major): > 50000 nM | IC50 (HT-29): 13000 nM | IC50 at 48 h [1]: > 50000 nM | selectivity ratio [2]: > 3.8 | selectivity ratio [3]: > 15 | Drug uptake [4]: 3.2% | Drug uptake [5]: 0.8% | Drug uptake [6]: 6.1%

Structure (SMILES): CN(C)CCCN1C(=O)c2ccc3c4c(c(NCc5cn(CCS[C@@H]6O[C@H](CO)[C@H](O)[C@H](O)[C@H]6O)nn5)cc(c24)C1=O)C(=O)N(CCCN(C)C)C3=O
IC50 (Trypanosoma brucei): 40 nM | IC50 (Leishmania major): 740 nM | IC50 (HT-29): 350 nM | IC50 at 48 h [1]: 1550 nM | selectivity ratio [2]: 4.4 | selectivity ratio [7]: 2.1 | selectivity ratio [3]: 38.7 | ΔTm (Quadruplex DNA [8]): 10 °C | Activity (Quadruplex DNA [9]): Active | Activity (Quadruplex DNA [10]): Active

Structure (SMILES): CN(C)CCCN1C(=O)c2ccc3c4c(c(NCc5cn(CCO[C@@H]6O[C@H](CO)[C@@H](O[C@H]7O[C@H](CO)[C@@H](O)[C@H](O)[C@H]7O)[C@H](O)[C@H]6O)nn5)cc(c24)C1=O)C(=O)N(CCCN(C)C)C3=O
Drug uptake [11]: Active | Drug uptake [12]: Active | IC50 (Trypanosoma brucei): 60 nM | IC50 (Leishmania major): 800 nM | IC50 (HT-29): 480 nM | IC50 at 48 h [1]: 1800 nM | selectivity ratio [2]: 3.8 | selectivity ratio [7]: 2.3 | selectivity ratio [3]: 30 | ΔTm (Quadruplex DNA [8]): 10 °C | Drug uptake [4]: 20.9% | Drug uptake [5]: 25.5% | Drug uptake [6]: 7% | Drug uptake [13]: Active

Structure (SMILES): CN(C)CCCN1C(=O)c2ccc3c4c(c(NCc5cn(CCS[C@H]6O[C@H](CO)[C@@H](O)[C@H](O)[C@@H]6O)nn5)cc(c24)C1=O)C(=O)N(CCCN(C)C)C3=O
IC50 (Trypanosoma brucei): 80 nM | IC50 (Leishmania major): 1520 nM | IC50 (HT-29): 880 nM | IC50 at 48 h [1]: 2780 nM | selectivity ratio [2]: 3.2 | selectivity ratio [7]: 1.8 | selectivity ratio [3]: 34.7 | Drug uptake [6]: 6.1%

The remaining compounds from weak to strong by IC50 (Trypanosoma brucei), led by results:

IC50 (Trypanosoma brucei): 2100 nM | Drug uptake [6]: 4.2%
Structure (SMILES): O=C1c2ccc3c4c(c(NCc5cn(CCO[C@H]6O[C@H](CO)[C@@H](O)[C@H](O)[C@@H]6O)nn5)cc(c24)C(=O)N1CCN1CCOCC1)C(=O)N(CCN1CCOCC1)C3=O
IC50 (Leishmania major): > 50000 nM | IC50 (HT-29): 8520 nM | IC50 at 48 h [1]: 30500 nM | selectivity ratio [2]: 3.6 | selectivity ratio [3]: 14.5

IC50 (Trypanosoma brucei): 1180 nM
Structure (SMILES): O=C1c2ccc3c4c(c(NCc5cn(CCS[C@@H]6O[C@H](CO)[C@@H](O)[C@H](O)[C@H]6O)nn5)cc(c24)C(=O)N1CCN1CCOCC1)C(=O)N(CCN1CCOCC1)C3=O
IC50 (Leishmania major): 30200 nM | IC50 (HT-29): 28900 nM | IC50 at 48 h [1]: 35700 nM | selectivity ratio [2]: 1.2 | selectivity ratio [7]: 1.2 | selectivity ratio [3]: 30.3

IC50 (Trypanosoma brucei): 730 nM | Drug uptake [6]: 3.2%
Structure (SMILES): O=C1c2ccc3c4c(c(NCc5cn(CCS[C@H]6O[C@H](CO)[C@@H](O)[C@H](O)[C@@H]6O)nn5)cc(c24)C(=O)N1CCN1CCOCC1)C(=O)N(CCN1CCOCC1)C3=O
IC50 (Leishmania major): 21700 nM | IC50 (HT-29): 3390 nM | IC50 at 48 h [1]: 22600 nM | selectivity ratio [2]: 6.7 | selectivity ratio [7]: 1.1 | selectivity ratio [3]: 31

IC50 (Trypanosoma brucei): 310 nM
Structure (SMILES): O=C1c2ccc3c4c(c(NCc5cn(CCO[C@@H]6O[C@H](CO)[C@@H](O)[C@H](O)[C@H]6O)nn5)cc(c24)C(=O)N1CCN1CCOCC1)C(=O)N(CCN1CCOCC1)C3=O
IC50 (Leishmania major): 10500 nM | IC50 (HT-29): 1750 nM | IC50 at 48 h [1]: 7860 nM | selectivity ratio [2]: 4.5 | selectivity ratio [7]: 0.7 | selectivity ratio [3]: 25.3

IC50 (Trypanosoma brucei): 80 nM
Structure (SMILES): CN(C)CCCN1C(=O)c2ccc3c4c(c(NCc5cn(CCO[C@@H]6O[C@H](CO)[C@@H](O)[C@H](O)[C@H]6O)nn5)cc(c24)C1=O)C(=O)N(CCCN(C)C)C3=O
IC50 (Leishmania major): 790 nM | IC50 (HT-29): 460 nM | IC50 at 48 h [1]: 920 nM | selectivity ratio [2]: 2 | selectivity ratio [7]: 1.2 | selectivity ratio [3]: 11.5

IC50 (Trypanosoma brucei): 50 nM | Drug uptake [6]: 8.1%
Structure (SMILES): CN(C)CCCN1C(=O)c2ccc3c4c(c(NCc5cn(CCO[C@H]6O[C@H](CO)[C@@H](O)[C@H](O)[C@@H]6O)nn5)cc(c24)C1=O)C(=O)N(CCCN(C)C)C3=O
IC50 (Leishmania major): 300 nM | IC50 (HT-29): 430 nM | IC50 at 48 h [1]: 950 nM | selectivity ratio [2]: 2.2 | selectivity ratio [7]: 3.2 | selectivity ratio [3]: 19
